# hERG rescue: shields human hERG channel from block by proarrhythmic agents. Q12809. CHO-hERG, FluxOR thallium flux, dofetilide IC70 present. activation (rescue from dofetilide block), less the hit threshold, % at 10 µM. 0.51% of 310,000 active. AID 1511;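 active = activation above the mean of controls blocked by dofetilide plus 5 SD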;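 also: thallium influx through hERG after potassium depolarization seen as dye fluorescence rise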
# KCNQ1 inh: inhibitors of human KCNQ1 potassium channel; P51787; CHO-K1 KCNQ1, FluxOR thallium flux fluorescence; active compounds read high; 1.3% of 310,000 active; B-score at 10 µM;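 active = compounds whose thallium flux B-score, printed positive for inhibition, exceeds three library SD while starting fluorescence stays within three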;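 also: channel opened by potassium depolarization with thallium stimulus after 20 min compound exposure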
# KCNQ1 pot: human KCNQ1 channel potentiation or activation; AID 2648; 0.35% of 310,000 active; P51787; CHO-K1 KCNQ1, thallium flux FluxOR fluorescence; active compounds read high; B-score at 10 µM;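 active = fluorescence ratio B-score, a plate-corrected score, at least three library SD, with initial intensity B-score within 5 SD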
#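 Assay system: stable KCNQ1 CHO-K1 line; medium: assay buffer, equal DMSO in all wells; timing: 90 min dye loading and 20 min compound exposure, both at room temperature; technique: kinetic FluxOR thallium fluorescence, 10-s 1-Hz baseline, 110-s post-stimulus read; read-out basis: B score of baseline-normalized fluorescence ratio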
# KCNK3 inh: human KCNK3 channel inhibition, primary screen | 0.84% of 340,000 active | B-score at 10 µM | AID 602410 | CHO-KCNK3 thallium flux, FluxOR fluorescence; active compounds read low;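 active = B-score under library mean minus 4 SD, starting fluorescence ratio at most library mean plus 5 SD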;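 also: more negative B-score means stronger inhibition of thallium flux through KCNK3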
# KCNK9 block: inhibitors of human KCNK9 two-pore domain potassium channel | B-score at 10 µM | HEK293 KCNK9, FluxOR thallium flux fluorescence; active compounds read low | 1.2% of 310,000 active | AID 488922;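 active = ratio B-score over 3 SD below the library mean, with starting fluorescence within 5 SD of its mean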;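 also: negative B-score means less thallium flux so channel inhibition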
# Target sequence (Q9NPC2 whole entry, looked up, the tested form may be a part): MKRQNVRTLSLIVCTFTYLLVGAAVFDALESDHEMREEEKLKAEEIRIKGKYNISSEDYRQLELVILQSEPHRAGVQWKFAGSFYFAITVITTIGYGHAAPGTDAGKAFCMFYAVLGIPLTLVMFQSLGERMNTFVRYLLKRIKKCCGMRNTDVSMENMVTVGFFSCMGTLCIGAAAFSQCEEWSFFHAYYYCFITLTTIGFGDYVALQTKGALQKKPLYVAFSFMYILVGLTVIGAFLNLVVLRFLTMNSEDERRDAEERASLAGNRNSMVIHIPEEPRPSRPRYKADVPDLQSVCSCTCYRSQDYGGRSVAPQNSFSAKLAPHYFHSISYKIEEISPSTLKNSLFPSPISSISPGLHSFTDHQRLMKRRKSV
# PHOSPHO1 block: inhibitors of human PHOSPHO1 phosphatase; Q8TCT1; recombinant PHOSPHO1, absorbance phosphatase assay; inhibition, % at 13.3 µM; 1.1% of 290,000 active; AID 1565; in the data active = inhibition above about 60%
# Target sequence (Q8TCT1 whole entry, looked up): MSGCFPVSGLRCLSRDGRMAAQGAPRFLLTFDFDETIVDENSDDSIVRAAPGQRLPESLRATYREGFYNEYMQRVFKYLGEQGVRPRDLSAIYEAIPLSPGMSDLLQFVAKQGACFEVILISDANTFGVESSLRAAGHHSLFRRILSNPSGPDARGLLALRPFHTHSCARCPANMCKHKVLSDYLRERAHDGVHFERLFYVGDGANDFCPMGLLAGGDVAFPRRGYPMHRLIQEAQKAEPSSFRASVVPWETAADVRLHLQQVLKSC
# KCNK9 inh conf: confirmation of human KCNK9 potassium channel inhibitors | shares compounds with KCNK9 block | HEK293 KCNK9 cells, FluxOR thallium flux fluorescence | inhibition, % at 10 µM | 43% of 4,900 active;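 active = thallium signal inhibited by more than 5 SD of the compound-free buffer control wells, on both duplicate plates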;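 also: 0% = assay buffer control wells without compound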
# Kir21 sel: selectivity of KCNK9 modulators against mouse Kir2.1; 4% of 4,900 active; inhibition, % at 10 µM; Kir2.1 cells, FluxOR thallium flux fluorescence; shares compounds with KCNK9 block; AID 492993;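 active = thallium signal drop more than 5 SD beyond the mean of the no-compound control wells, seen in both duplicate plates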;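 also: signal is fluorescence rise after thallium addition divided by baseline fluorescence; plate controls were assay buffer only for no effect and full block by chlorpromazine control for full effect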
# HEK293 Tl ctr: second counter-screen for KCNK9 modulators: effect in non-induced cells | shares compounds with KCNK9 block | non-induced KCNK9-HEK293, FluxOR thallium flux | inhibition, % at 10 µM | 40% of 4,900 active | AID 492997;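 active = thallium signal drop beyond 5 SD of the untreated control mean, on both duplicate plates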;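 also: plate controls were buffer only IC0 wells for no effect and SID17386958 at its maximal inhibitory level for full effect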
# Active calls of the source: *; i = inactive; x = no result given; ! = not confirmed by another sample. A selection: hits, their analogues and other compounds. The true share with any hit is near 4%.
SMILES,hERG rescue,KCNQ1 inh,KCNQ1 pot,KCNK3 inh,KCNK9 block,PHOSPHO1 block,KCNK9 inh conf,Kir21 sel,HEK293 Tl ctr
COc1ccc(-c2cc(C)nc3c(-c4ccccc4)cnn23)cc1,-20,i,i,i,-9.5*,38,58%*,i,51%*
CCCCCCSc1cc(-c2nc3cc(C)ccn3c2NC2CCCCC2)ccc1OC,-4,i,i,i,i,x,x,x,x
COC(=O)C1=CN(Cc2ccc(C)cc2)C=C(C(=O)OC)C1c1ccc(F)c(F)c1,-10,i,i,i,-11*,16,i,i,39%*
C=CCOC(=O)C1=C(C)OC(N)=C(C#N)C1c1c(C)nn(-c2ccccc2)c1Cl (configuration not stated),-7,i,i,-10*,-8.4*,5,50%*,i,34%*
Clc1nssc1=Nc1nncs1,x,x,x,i,x,x,x,x,x
O=C(Nc1ccccc1)OC1CC2CC1C1CCCC21 (configuration not stated),-3,i,i,i,i,-19,i,i,i
C/C(CC(=O)Nc1ccc(Cl)c(C(F)(F)F)c1)=N\NC(N)=S,-15,7*,i,i,i,-13,i,i,i
O=C(O)COc1c(Cl)cc(/C=C2/NC(=O)NC2=O)cc1Br,-4,i,i,i,i,-26,x,x,x
CCOC(=O)c1nn(-c2ccccc2)c(=O)c2c(N)scc12,x,x,x,i,x,25,x,x,x
O=[N+]([O-])c1c(Nc2ccc(Br)cc2)ccc2nonc12,-1,i,i,i,i,9,x,x,x
C[C@]12CCC(O)CC1CCC1C2CC[C@]2(C)C(c3cc(C(F)(F)F)n[nH]3)CCC12 (some centres not stated),-9,i,i,i,-13*,37,33%*,i,63%*
CC(=O)c1c(OC(=O)c2ccco2)c2ccccc2n1C,-7,i,i,i,i,3,x,x,x
O=C(CSc1nc2ccccc2c(=O)n1Cc1ccco1)NCc1ccccc1,-9,i,i,i,i,x,x,x,x
COC(=O)/C(=C\c1ccc2c(c1)c1ccccc1n2C)NC(=O)c1ccccc1,-9,i,i,i,-9.6*,-4,36%*,i,i
CCOc1ccc(NC(=O)Nc2nnc(CC(=O)NCc3ccccc3)s2)cc1,-4,i,i,i,i,45,x,x,x
CCN(C(=O)c1c(C)cc(=O)oc1C)c1ccc2c(c1)OCO2,-8,i,i,i,i,18,x,x,x
Cc1ccc(C(=O)N/N=C2\CCCc3ccccc32)c(C)c1,-11,i,i,i,i,28,x,x,x
CC(OC(=O)c1ccccc1NS(=O)(=O)c1cccc(C(F)(F)F)c1)C(=O)N(C)Cc1ccccc1 (configuration not stated),-9,i,i,i,-13*,1,64%*,i,31%*
Oc1ccc(Br)cc1CNc1cccc2cccnc12,-11,i,i,i,-13*,3,52%*,i,40%*
O=S(=O)(c1ccccc1)c1nc(-c2ccccc2Cl)oc1NCCCN1CCOCC1,x,x,x,i,x,x,x,x,x
COc1ccc(-c2oc3ccc(-c4cc(OC)c(OC)c(OC)c4)cc3c2C#Cc2ccsc2)cc1,-5,i,i,i,i,-24,x,x,x
O=C(NCC(=O)N1CCN(c2ncccn2)CC1)c1ccccc1OC(F)F,x,x,x,i,x,x,x,x,x
Cc1ccc2nc(/C(C#N)=C\c3ccc([N+](=O)[O-])o3)[nH]c2c1,-5,i,i,i,i,38,x,x,x
CCOC(=O)c1c(NC(=S)Nc2ccccc2)sc2c1CC(C)(C)SC2,-2,8*,i,i,-9.1*,9,i,i,33%*
O=C(NC(=S)NCCc1ccc(Cl)cc1)c1ccco1,-4,i,i,i,i,-4,x,x,x
SMILES,hERG rescue,KCNQ1 inh,KCNQ1 pot,KCNK3 inh,KCNK9 block,PHOSPHO1 block,KCNK9 inh conf,Kir21 sel,HEK293 Tl ctr
Cc1ccc(SCc2ccc(C(=O)N3CCCC3)cc2)cc1,5.7*,i,i,i,i,27,i,i,i
CCCn1c(C)cc(C(=O)COC(=O)c2ccc(Cl)c(S(=O)(=O)N3CCCC3)c2)c1C,-2,i,i,i,-18*,3,65%*,i,i
Cc1cc(C)nc(SCc2csc(-c3ccccc3)n2)n1,-10,i,i,i,-11*,12,53%*,i,35%*
CCCOc1ccc(N2C(=O)CC(SCc3nc4ccccc4[nH]3)C2=O)cc1 (configuration not stated),-8,i,i,i,i,-9,x,x,x
COc1cccc(CCNC(=O)c2cc(COc3c(F)cccc3F)on2)c1,-12,i,i,i,i,56,i,i,i
O=C(NC(Nc1ccccn1)C(Cl)(Cl)Cl)c1ccccc1 (configuration not stated),-10,i,i,i,i,51,x,x,x
CCc1cc2ccc(C)cc2nc1SCC(=O)c1ccc(NC(C)=O)cc1,-9,i,i,i,i,28,x,x,x
CCn1c(SCC(=O)NCc2ccc3c(c2)OCO3)nnc1-c1ccncc1,1,i,i,i,i,30,x,x,x
CCOC(=O)/C(=N\Nc1cc(C(F)(F)F)ccc1Cl)N(CC)CC,-5,i,i,i,-13*,21,54%*,i,42%*
O=C(c1ccccc1F)N1CCN(c2ccccn2)CC1,-9,i,i,i,i,24,x,x,x
S=C(c1cn(Cc2ccccc2)c2ccccc12)N1CCOCC1,-2,i,i,i,i,-7,x,x,x
O=C(C1CCN(S(=O)(=O)c2ccc(Br)s2)CC1)N1CCc2ccccc21,-11,i,i,i,i,-5,i,i,i
CCS(=O)(=O)C1=NN2C(=N)/C(=C\c3ccc(OCCOc4cccc(OC)c4)c(OC)c3)C(=O)N=C2S1,-26,i,i,i,i,1,i,i,i
CCC1CCCCN1C(=O)COc1ccc2c3c(c(=O)oc2c1)CCC3 (configuration not stated),x,x,x,i,x,x,x,x,x
O=C(CN1C(=O)NC2(CCCC2)C1=O)OCc1ccccc1,x,x,x,i,x,x,x,x,x
